Source: ChEMBL document CHEMBL1132793, “Chiral synthesis and pharmacological evaluation of NPS 1407: a potent, stereoselective NMDA receptor antagonist” (Bioorg Med Chem Lett, 2000)

Tests used:
[1] = tested on: Mus musculus; assay: Relative anticonvulsant potency in frings mice by intraperitoneal administration expressed as effective dose; format: functional; details: ip
Procedure, shortened: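 Frings audiogenic seizure-susceptible mice of both sexes (18–25 g), in groups of eight, given varying ip doses. At the time of peak effect, each mouse was exposed to a 110 dB (11 kHz) sound for 20 s and observed for 25 s. Absence of hindlimb tonic extension counted as protection. ED50 by probit analysis.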

[2] = tested on: Mus musculus; assay: Relative anticonvulsant potency in frings mice by peroral administration expressed as effective dose; format: functional; details: po
[3] = tested on: Mus musculus; assay: Lethality in mice following 30 mg/kg/day ip dose; 4/7; format: ADME, organism-based; parameters: route intraperitoneal; details: in vivo
[4] = tested on: Mus musculus; assay: Lethality in mice following 60 mg/kg/day ip dose; 8/8; format: ADME, organism-based; parameters: route intraperitoneal; details: in vivo
[5] = Relative anticonvulsant potency in frings mice by peroral administration expressed as toxic dose; format: ADME, organism-based; details: mouse, in vivo, po
[6] = target: Glutamate NMDA receptor; assay: The compound was tested in vitro for the displacement of the radioligand (+)-[3H]-MK-801 from synaptic plasma membranes from rat cortex against N-methyl-D-aspartate glutamate receptor; format: cell-free
[7] = target: Glutamate NMDA receptor; assay: The compound was tested in vitro for the inhibition of N-methyl-D-aspartate glutamate receptor in rat cerebellar granule cells (RCGCs).
Procedure, shortened: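 Cultured rat cerebellar granule cells; cytosolic calcium rise stimulated by NMDA (50 µM) plus glycine (1 µM). Multiple cumulative concentration–response curves with at least five concentrations per test substance; IC50 by logit analysis.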

NCCC(c1cccc(F)c1)c1cccc(F)c1
ED50 [1]: 2.1 mg/kg
ED50 [2]: 9.7 mg/kg

CC(N)CC(c1cccc(F)c1)c1cccc(F)c1 (configuration not stated)
ED50 [1]: 4.9 mg/kg
ED50 [2]: 5.1 mg/kg
Lethality [3]: Lethal
Lethality [4]: Lethal
TD50 [5]: 18.3 mg/kg
IC50 [6]: 1040 nM
IC50 [7]: 145 nM

C[C@H](N)CC(c1cccc(F)c1)c1cccc(F)c1
ED50 [1]: 2.7 mg/kg
ED50 [2]: 7.3 mg/kg
TD50 [5]: 18.6 mg/kg
IC50 [6]: 762 nM
IC50 [7]: 89 nM

C[C@@H](N)CC(c1cccc(F)c1)c1cccc(F)c1
ED50 [1]: 9.1 mg/kg
IC50 [6]: 4500 nM
IC50 [7]: 1110 nM
